Experimental data as given in ChEMBL document CHEMBL1123152, “Synthesis, structure, and antitumor and antiviral activities of a series of 5-halouridine cyclic 3',5'-monophosphates” (1986).
≈ marks a conversion by molar mass, not a printed value.

Legend:
Assay type in all cases: functional
L1210 [1] = assay: Cytostatic activity against proliferation of L1210/0 cells (murine leukemia L1210 cells); conditions: Mus musculus, read-out: ID50 (the source's name)
Summary of the method: (§1)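 Tumor cell proliferation assay. L1210/0 is the parental murine leukemia line and Raji/0 the parental human lymphoblast line, with a deoxythymidine kinase deficient Raji subline. Value is the ID50, the dose that inhibits cell proliferation by 50%.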

L1210 [2] = assay: Cytostatic activity against proliferation of L1210/BdU cells (deoxythymidine kinase deficient L1210 cells); conditions: Mus musculus, read-out: ID50 (the source's name)
Summary of the method: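 Murine L1210 subline deficient in deoxythymidine kinase (L1210/BdU), selected for growth in 260 μg/mL 5-bromo-dU. Proliferation assay; value is the ID50, the dose that inhibits tumor cell proliferation by 50%.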

Raji [3] = assay: Cytostatic activity against proliferation of Raji/0 cells (human lymphoblast Raji cells); conditions: read-out: ID50 (the source's name); summary of the method: as §1
Raji [4] = assay: Cytostatic activity against proliferation of Raji/TK cells (deoxythymidine kinase deficient Raji cells); conditions: Homo sapiens, read-out: ID50 (the source's name); summary of the method: as §1
Human alphaherpesvirus 2 [5] = assay: Antiviral activity against Herpes Simplex Virus-2(196)
Summary of the method: (§2)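 Primary rabbit kidney cell cultures infected with virus. Value is the minimum concentration that reduces virus-induced cytopathogenicity by 50%. Cytotoxicity was scored as a microscopically detectable alteration of normal cell morphology.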

Human alphaherpesvirus 2 [6] = assay: Antiviral activity against Herpes Simplex Virus-2(G); summary of the method: as §2
Human alphaherpesvirus 2 [7] = assay: Antiviral activity against Herpes Simplex Virus-2(Lyons); summary of the method: as §2
Human alphaherpesvirus 1 [8] = assay: Antiviral activity against Herpes Simplex Virus-1 (KOS); summary of the method: as §2
Human alphaherpesvirus 1 [9] = assay: Antiviral activity against Herpes Simplex Virus-1 (McIntyre); summary of the method: as §2
[10] = system: Vesicular stomatitis virus; assay: Antiviral activity against vesicular stomatitis virus; summary of the method: as §2
Vaccinia virus = assay: Antiviral activity against vaccinia virus; conditions: Orthopoxvirus vaccinia; summary of the method: as §2
Human alphaherpesvirus 1 [11] = assay: Antiviral activity against Herpes Simplex Virus-1 (F); summary of the method: as §2

Row | Structure (SMILES) | IC50 (L1210 [1]) | IC50 (L1210 [2]) | IC50 (Raji [3]) | IC50 (Raji [4]) | MIC (Human alphaherpesvirus 2 [5]) | MIC (Human alphaherpesvirus 2 [6]) | MIC (Human alphaherpesvirus 2 [7]) | MIC (Human alphaherpesvirus 1 [8]) | MIC (Human alphaherpesvirus 1 [9]) | MIC [10] | MIC (Vaccinia virus) | MIC (Human alphaherpesvirus 1 [11])
1 | O=c1[nH]cc(I)c(=O)[nH]1 | > 1000 µg/mL | > 1000 µg/mL | > 1000 µg/mL | 612 µg/mL (≈ 2570 µM) |  |  |  |  |  |  |  | 
2 | O=c1[nH]c(=O)n([C@@H]2O[C@H](COP(=O)(O)O)[C@@H](O)[C@H]2O)cc1I | 703 µg/mL (≈ 1560 µM) | > 1000 µg/mL | > 1000 µg/mL | > 1000 µg/mL |  |  |  |  |  |  |  | 
3 | Oc1ncc(Cl)c(O)n1 | 455 µg/mL (≈ 3110 µM) | 660 µg/mL (≈ 4500 µM) | > 1000 µg/mL | > 1000 µg/mL |  |  |  |  |  |  |  | 
4 | O=c1[nH]c(=O)n([C@@H]2O[C@H](COP(=O)(O)O)[C@@H](O)[C@H]2O)cc1Br | 385 µg/mL (≈ 955 µM) | 376 µg/mL (≈ 933 µM) | 48 µg/mL (≈ 119 µM) | > 1000 µg/mL |  |  |  |  |  |  |  | 
5 | O=c1[nH]c(=O)n([C@@H]2O[C@H](CO)[C@@H](O)[C@@H]2O)cc1Br | 210 µg/mL (≈ 650 µM) | 335 µg/mL (≈ 1040 µM) | 32 µg/mL (≈ 99 µM) | 950 µg/mL (≈ 2940 µM) |  |  |  |  |  |  |  | 
6 | O=c1[nH]c(=O)n([C@@H]2O[C@@H]3COP(=O)(O)O[C@H]3[C@H]2O)cc1I | 315 µg/mL (≈ 729 µM) | 344 µg/mL (≈ 796 µM) | 359 µg/mL (≈ 831 µM) | 722 µg/mL (≈ 1670 µM) |  |  |  |  |  |  |  | 
7 | O=c1[nH]c(=O)n([C@@H]2O[C@@H]3COP(=O)(O)O[C@H]3[C@H]2O)cc1Cl | > 1000 µg/mL | > 1000 µg/mL | 278 µg/mL (≈ 816 µM) | 369 µg/mL (≈ 1080 µM) | > 400 µg/mL | > 400 µg/mL | > 400 µg/mL | > 400 µg/mL | > 400 µg/mL | > 400 µg/mL | > 400 µg/mL | > 400 µg/mL
8 | O=c1[nH]c(=O)n([C@@H]2O[C@@H]3COP(=O)(O)O[C@H]3[C@H]2O)cc1Br | 315 µg/mL (≈ 818 µM) | 294 µg/mL (≈ 764 µM) | 210 µg/mL (≈ 545 µM) | 241 µg/mL (≈ 626 µM) | > 200 µg/mL | > 200 µg/mL | 150 µg/mL (≈ 390 µM) | > 200 µg/mL | 200 µg/mL (≈ 519 µM) | > 200 µg/mL | > 200 µg/mL | > 200 µg/mL
9 | O=c1[nH]c(=O)n([C@@H]2O[C@@H]3COP(=O)(O)O[C@H]3[C@H]2O)cc1F | 0.34 µg/mL (≈ 1.05 µM) | 0.332 µg/mL (≈ 1.02 µM) | 0.416 µg/mL (≈ 1.28 µM) | 1.64 µg/mL (≈ 5.06 µM) | > 100 µg/mL | > 100 µg/mL | > 100 µg/mL | > 100 µg/mL | > 100 µg/mL | 150 µg/mL (≈ 463 µM) | 20 µg/mL (≈ 61.7 µM) | > 100 µg/mL
10 | O=c1[nH]c(=O)n(C2O[C@H](COP(=O)(O)O)[C@@H](O)[C@@H]2O)cc1F (stereo partly drawn) | 0.024 µg/mL (≈ 0.0701 µM) | 0.03 µg/mL (≈ 0.0877 µM) | 0.029 µg/mL (≈ 0.0848 µM) | 0.141 µg/mL (≈ 0.412 µM) |  |  |  |  |  |  |  | 
11 | O=c1[nH]c(=O)n(C2O[C@H](CO)[C@@H](O)[C@@H]2O)cc1I (stereo partly drawn) | > 1000 µg/mL | > 1000 µg/mL | 639 µg/mL (≈ 1730 µM) | 738 µg/mL (≈ 1990 µM) |  |  |  |  |  |  |  | 
12 | O=c1[nH]cc(Br)c(=O)[nH]1 [5-BROMOURACIL] | > 1000 µg/mL | > 1000 µg/mL | > 1000 µg/mL | > 1000 µg/mL |  |  |  |  |  |  |  | 
13 | O=c1[nH]c(=O)n([C@@H]2O[C@H](CO)[C@@H](O)[C@H]2O)cc1F [5-FLUOROURIDINE] | 0.013 µg/mL (≈ 0.0496 µM) | 0.019 µg/mL (≈ 0.0725 µM) | 0.023 µg/mL (≈ 0.0877 µM) | 0.085 µg/mL (≈ 0.324 µM) |  |  |  |  |  |  |  | 
14 | O=c1[nH]c(=O)n([C@H]2C[C@H](O)[C@@H](CO)O2)cc1/C=C/Br [BRIVUDINE] |  |  |  |  | 100 µg/mL (≈ 300 µM) | 1 µg/mL (≈ 3 µM) | 1 µg/mL (≈ 3 µM) | 0.02 µg/mL (≈ 0.06 µM) | 0.02 µg/mL (≈ 0.06 µM) | > 400 µg/mL | 2 µg/mL (≈ 6 µM) | 0.02 µg/mL (≈ 0.06 µM)
15 | O=c1[nH]cc(F)c(=O)[nH]1 [FLUOROURACIL] | 0.208 µg/mL (≈ 1.6 µM) | 0.286 µg/mL (≈ 2.2 µM) | 1.35 µg/mL (≈ 10.4 µM) | 3.37 µg/mL (≈ 25.9 µM) |  |  |  |  |  |  |  | 
